Data from paper PMC3690436 (Journal of nuclear medicine : official publication, Society …, 2009).

Assays:
[1] = target: T1, P-gp (Homo sapiens, UniProt P08183); details: cited from earlier work
[2] = Arterial blood and metabolite analysis of; type: in vivo, human; details: 2 mg/kg i.v.
[3] = system: MRP1; details: cited from earlier work
[4] = system: P-gp; details: in vitro; cited from earlier work
[5] = Tariquidar concentration in venous plasma by LC/MS; type: in vivo, human
[6] = target: T1, P-gp; assay: Rhodamine-123 efflux assay in peripheral white blood cells; type: cell-based
Outline: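 Fresh whole blood (18 mL) was drawn from each of the 5 volunteers before dosing. Isolated white blood cells were incubated at 37°C with Rh-123 (0.2 μg/mL) and 10 dilutions of test compound in DMSO (final 0.01 nM–1 μM), in duplicate. Rh-123 accumulation (mean fluorescence per cell) was read by FACS. EC50 came from hyperbolic dose-response fits, given as mean±SD over the 5 donors.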

[7] = humans; ref Ulrich Elben, written communication, 2008; cited from earlier work
[8] = Tolerability of tariquidar in healthy volunteers; type: in vivo, human; details: 2 mg/kg BW i.v., 5 healthy male subjects
[9] = target: P-gp at the human blood-brain barrier (Homo sapiens, UniProt P08183)
P-gp at the human blood-brain barrier, sequence (P08183 whole entry): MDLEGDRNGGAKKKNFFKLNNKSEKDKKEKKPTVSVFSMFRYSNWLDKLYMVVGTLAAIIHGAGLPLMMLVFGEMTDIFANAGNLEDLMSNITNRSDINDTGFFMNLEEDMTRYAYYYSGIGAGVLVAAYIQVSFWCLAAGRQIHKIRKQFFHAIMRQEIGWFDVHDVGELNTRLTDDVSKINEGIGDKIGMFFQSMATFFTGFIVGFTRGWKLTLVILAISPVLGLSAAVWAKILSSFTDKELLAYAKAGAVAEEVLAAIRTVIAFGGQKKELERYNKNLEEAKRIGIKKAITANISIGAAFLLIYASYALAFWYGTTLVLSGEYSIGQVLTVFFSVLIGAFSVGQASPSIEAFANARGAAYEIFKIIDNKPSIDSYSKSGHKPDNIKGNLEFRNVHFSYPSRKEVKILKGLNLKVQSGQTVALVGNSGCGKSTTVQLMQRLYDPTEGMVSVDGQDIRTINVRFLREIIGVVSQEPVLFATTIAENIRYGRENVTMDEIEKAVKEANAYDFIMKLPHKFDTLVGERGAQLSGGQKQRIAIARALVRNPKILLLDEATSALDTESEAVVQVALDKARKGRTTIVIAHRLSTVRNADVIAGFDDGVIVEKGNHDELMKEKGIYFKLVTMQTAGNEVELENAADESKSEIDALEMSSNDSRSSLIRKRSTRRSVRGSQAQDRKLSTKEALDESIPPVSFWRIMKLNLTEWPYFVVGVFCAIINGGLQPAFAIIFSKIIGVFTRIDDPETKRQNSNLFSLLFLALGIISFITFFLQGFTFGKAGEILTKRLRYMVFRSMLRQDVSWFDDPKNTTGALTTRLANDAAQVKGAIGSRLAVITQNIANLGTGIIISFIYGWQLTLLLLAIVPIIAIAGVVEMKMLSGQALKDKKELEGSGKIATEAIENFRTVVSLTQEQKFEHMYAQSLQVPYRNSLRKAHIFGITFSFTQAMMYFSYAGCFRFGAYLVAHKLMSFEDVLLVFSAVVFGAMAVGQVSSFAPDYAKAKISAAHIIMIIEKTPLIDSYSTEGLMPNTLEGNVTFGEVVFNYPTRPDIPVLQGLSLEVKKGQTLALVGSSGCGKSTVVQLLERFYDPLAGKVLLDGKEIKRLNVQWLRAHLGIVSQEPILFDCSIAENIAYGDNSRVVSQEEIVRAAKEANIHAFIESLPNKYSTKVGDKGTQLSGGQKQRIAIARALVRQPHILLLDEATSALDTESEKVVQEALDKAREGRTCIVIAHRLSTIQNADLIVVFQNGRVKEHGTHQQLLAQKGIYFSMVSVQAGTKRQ

[10] = cited from earlier work
[11] = system: P-gp; details: rats, cited from earlier work
[12] = system: P-gp; details: non-human primates, infusion of 20 mg/kg/2 hr; cited from earlier work

T1 sequence (P08183 whole entry): as above

C=C[C@H]1C[N@@]2CC[C@H]1C[C@@H]2[C@@H](O)c1ccnc2ccc(OC)cc12 [quinidine]
CNS pharmacologic effect of loperamide when inhibitor co-administered ([1]; 8 healthy volunteers): caused respiratory depression

COc1cc2c(cc1OC)CN(CCc1ccc(NC(=O)c3cc(OC)c(OC)cc3NC(=O)c3cnc4ccccc4c3)cc1)CC2 [tariquidar, Tariquidar]
Influence of tariquidar on the metabolism of (R)-11C-verapamil [2]: did not have significant influence
Inhibition of MRP1 [3]: does not inhibit
CNS activity of loperamide (reduction in pupil diameter) after inhibitor ([1]; humans, tariquidar 2 mg/kg BW): not affected
Duration of P-gp inhibitory effect after removal from the incubation medium [4]: up to 22 h
Plasma concentration of tariquidar during the second PET scan ([5]; 200-240 min after start of infusion, 2 mg/kg i.v., mean±SD): 490 ± 166 ng/mL
Plasma concentration relative to EC50 for inhibition of Rh-123 efflux ([5]; at 24 h after tariquidar infusion): 424 fold
Concentration of unbound tariquidar in plasma ([5]; at the time of the second scan, corrected for 99.5% protein binding): 2.45 ± 0.83 ng/mL
Plasma concentration relative to EC50 for inhibition of Rh-123 efflux ([5]; during second PET scan): 980 fold
concentration at 24 h ([5]; male, human, plasma, intravenous, 2 mg/kg): 212 ± 24 ng/mL
EC50 [6]: 0.773 nM
Binding to plasma proteins [7]: 99.5%
Mild adverse events possibly related to study medication [8]: mild hypotension, headache and nausea, each in one patient and dizziness in 2 patients
Tolerability [8]: well tolerated without occurrence of severe or serious adverse events
Maximum increase of brain radioactivity versus baseline (t=40 min) ([9]; scan 1, at 5 min after end of tariquidar infusion (t=75 min), 2 mg/kg i.v.): +74%
Increase of brain radioactivity versus baseline (t=40 min) ([9]; scan 1, at 35 min after end of tariquidar infusion (t=115 min), on average): +10%
Tariquidar-related material in plasma existing as unchanged parent compound ([10]; monkey plasma): > 95%
Elimination half-life ([10]; monkey): 5 h
Plasma tariquidar concentration at the time of the PET scan ([11]; 15 mg/kg): about 1,400 ng/mL
Increase of (R)-11C-verapamil DVs ([11]; plasma tariquidar levels about 500 ng/mL): 3-4 fold
Increase of the (R)-11C-verapamil DV ([11]; tariquidar 15 mg/kg): 12 fold

C/C=C/C[C@@H](C)C(=O)[C@H]1C(=O)N[C@@H](C(C)C)C(=O)N(C)CC(=O)N(C)[C@@H](CC(C)C)C(=O)N[C@@H](C(C)C)C(=O)N(C)[C@@H](CC(C)C)C(=O)N[C@@H](C)C(=O)N[C@H](C)C(=O)N(C)[C@@H](CC(C)C)C(=O)N(C)[C@@H](CC(C)C)C(=O)N(C)[C@@H](C(C)C)C(=O)N1C [valspodar]
Increase of brain uptake of racemic 11C-verapamil [12]: 4.61 fold
